# Calls of active or inactive are those of the source. No cut-off for these calls is given here.
# Tests used:
# Quadruplex DNA [1] = experiment: Binding affinity to human c-Myc G-quadruplex DNA at 0.6 uM after 5 mins in presence of KCl by fluorescence spectroscopic method; type: nucleic-acid assay
# Procedure, shortened: (§1)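 Fluorescence titration at 25 °C with 0.6 µM ligand in 10 mM Tris-HCl pH 7.4, 100 mM KCl, 0.1 mM EDTA. Preformed G4 DNA was added stepwise, with 5 min incubation before each spectrum. Excitation 330 nm; emission 350–550 nm, slit 5 nm.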
# Quadruplex DNA [2] = experiment: Binding affinity to human Bcl2 G-quadruplex DNA at 0.6 uM after 5 mins in presence of KCl by fluorescence spectroscopic method; type: nucleic-acid assay; procedure, shortened: as §1
# Quadruplex DNA [3] = experiment: Binding affinity to human c-Kit2 G-quadruplex DNA at 0.6 uM after 5 mins in presence of KCl by fluorescence spectroscopic method; type: nucleic-acid assay; procedure, shortened: as §1
# Quadruplex DNA [4] = experiment: Binding affinity to human VEGF G-quadruplex DNA at 0.6 uM after 5 mins in presence of KCl by fluorescence spectroscopic method; type: nucleic-acid assay; procedure, shortened: as §1
# Quadruplex DNA [5] = experiment: Induction of conformational changes in human telomeric G-quadruplex DNA assessed as inversion from potassium ion stabilized hybrid type mixed parallel/antiparallel G-quadruplex to stable telomere parallel-stranded G-quadruplex after 5 mins in presence of KCl by CD spectroscopic method; type: nucleic-acid assay
# Procedure, shortened: (§2)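 CD spectra of 5 µM G4 DNA in 10 mM Tris-HCl pH 7.4, 100 mM KCl, 0.1 mM EDTA, with or without ligand. Mixtures were heated 95 °C for 5 min and slowly cooled to room temperature. Recorded 200–400 nm at 25 °C, 100 nm/min, 2 s response, 1 cm cell; average of three scans.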
# Quadruplex DNA [6] = experiment: Induction of conformational changes in human Bcl2 G-quadruplex DNA assessed as inversion from potassium ion stabilized hybrid type mixed parallel/antiparallel G-quadruplex to stable telomere parallel-stranded G-quadruplex after 5 mins in presence of KCl by CD spectroscopic method; type: nucleic-acid assay; procedure, shortened: as §2
# Quadruplex DNA [7] = experiment: Binding affinity to human c-Myc G-quadruplex DNA assessed as stabilization of parallel stranded topology after 5 mins in presence of KCl by CD spectroscopic method; type: nucleic-acid assay; procedure, shortened: as §2
# Quadruplex DNA [8] = experiment: Binding affinity to human c-Kit2 G-quadruplex DNA assessed as stabilization of parallel stranded topology after 5 mins in presence of KCl by CD spectroscopic method; type: nucleic-acid assay; procedure, shortened: as §2
# Quadruplex DNA [9] = experiment: Binding affinity to human VEGF G-quadruplex DNA assessed as stabilization of parallel stranded topology after 5 mins in presence of KCl by CD spectroscopic method; type: nucleic-acid assay; procedure, shortened: as §2
# Quadruplex DNA [10] = experiment: Displacement of thiazole orange from human telomeric G-quadruplex DNA after 5 mins in presence of KCl by fluorescence assay; type: nucleic-acid assay
# Procedure, shortened: (§3)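 Thiazole orange displacement from a G4 DNA–TO complex (1 µM TO + 0.5 µM G4 DNA) in 10 mM Tris-HCl pH 7.4, 100 mM KCl, 0.1 mM EDTA. Ligand was added in increasing steps, with 5 min incubation each. Fluorescence read at ex 501/em 531 nm; % displacement = 100 − (Ft/F0 × 100). DC50 is the ligand concentration giving 50% displacement, read from plots; average of two independent experiments.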
# Quadruplex DNA [11] = experiment: Displacement of thiazole orange from human c-Kit1 G-quadruplex DNA after 5 mins in presence of KCl by fluorescence assay; type: nucleic-acid assay; procedure, shortened: as §3
# Quadruplex DNA [12] = experiment: Displacement of thiazole orange from human c-Kit2 G-quadruplex DNA after 5 mins in presence of KCl by fluorescence assay; type: nucleic-acid assay; procedure, shortened: as §3
# Quadruplex DNA [13] = experiment: Displacement of thiazole orange from human VEGF G-quadruplex DNA after 5 mins in presence of KCl by fluorescence assay; type: nucleic-acid assay; procedure, shortened: as §3
# Quadruplex DNA [14] = experiment: Binding affinity to human c-Myc G-quadruplex DNA assessed as change in melting temperature in presence of KCl by CD spectroscopic method; type: nucleic-acid assay
# Procedure, shortened: (§4)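 CD melting of 5 µM G4 DNA in 10 mM Tris-HCl pH 7.4, 25 mM KCl, 0.1 mM EDTA. Ligand was present during folding (heating, slow cooling). Spectra 200–400 nm over 20–96 °C in 2 °C steps, buffer blank subtracted. Tm was taken from normalized ellipticity at the positive maximum (262 nm for promoter G4s). ΔTm = ligand-bound minus DNA alone; average of two independent experiments.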
# Quadruplex DNA [15] = experiment: Binding affinity to human Bcl2 G-quadruplex DNA assessed as change in melting temperature in presence of KCl by CD spectroscopic method; type: nucleic-acid assay; procedure, shortened: as §4
# Quadruplex DNA [16] = experiment: Binding affinity to human c-Kit1 G-quadruplex DNA assessed as change in melting temperature in presence of KCl by CD spectroscopic method; type: nucleic-acid assay; procedure, shortened: as §4
# Quadruplex DNA [17] = experiment: Binding affinity to human 77-mer c-Myc G-quadruplex DNA assessed as inhibition of Taq DNA polymerase-mediated DNA synthesis by measuring generation of premature chain termination products using 32P-labeled primer after 30 mins by polymerase stop assay; type: nucleic-acid assay
# Procedure, shortened: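 Template of 10 nM single-stranded 77-mer c-MYC with the G-quadruplex-forming sequence, annealed to 32P-labeled plus cold primer (15 nM) in Tris-HCl pH 7.4 with 5 mM KCl. Annealing was 95 °C for 5 min then slow cooling, with ligand added before annealing. Extension with Taq polymerase (5 mM MgCl2, 0.5 mM DTT, 0.2 mM dNTPs) ran 30 min at 48 or 40 °C. Products were resolved on 15% urea denaturing PAGE and read by phosphorimaging.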
# [18] = molecular target: Telomerase reverse transcriptase (Homo sapiens, UniProt O14746); experiment: Inhibition of telomerase (unknown origin) by TRAP-LIG assay
# Chain of Telomerase reverse transcriptase (O14746 whole entry): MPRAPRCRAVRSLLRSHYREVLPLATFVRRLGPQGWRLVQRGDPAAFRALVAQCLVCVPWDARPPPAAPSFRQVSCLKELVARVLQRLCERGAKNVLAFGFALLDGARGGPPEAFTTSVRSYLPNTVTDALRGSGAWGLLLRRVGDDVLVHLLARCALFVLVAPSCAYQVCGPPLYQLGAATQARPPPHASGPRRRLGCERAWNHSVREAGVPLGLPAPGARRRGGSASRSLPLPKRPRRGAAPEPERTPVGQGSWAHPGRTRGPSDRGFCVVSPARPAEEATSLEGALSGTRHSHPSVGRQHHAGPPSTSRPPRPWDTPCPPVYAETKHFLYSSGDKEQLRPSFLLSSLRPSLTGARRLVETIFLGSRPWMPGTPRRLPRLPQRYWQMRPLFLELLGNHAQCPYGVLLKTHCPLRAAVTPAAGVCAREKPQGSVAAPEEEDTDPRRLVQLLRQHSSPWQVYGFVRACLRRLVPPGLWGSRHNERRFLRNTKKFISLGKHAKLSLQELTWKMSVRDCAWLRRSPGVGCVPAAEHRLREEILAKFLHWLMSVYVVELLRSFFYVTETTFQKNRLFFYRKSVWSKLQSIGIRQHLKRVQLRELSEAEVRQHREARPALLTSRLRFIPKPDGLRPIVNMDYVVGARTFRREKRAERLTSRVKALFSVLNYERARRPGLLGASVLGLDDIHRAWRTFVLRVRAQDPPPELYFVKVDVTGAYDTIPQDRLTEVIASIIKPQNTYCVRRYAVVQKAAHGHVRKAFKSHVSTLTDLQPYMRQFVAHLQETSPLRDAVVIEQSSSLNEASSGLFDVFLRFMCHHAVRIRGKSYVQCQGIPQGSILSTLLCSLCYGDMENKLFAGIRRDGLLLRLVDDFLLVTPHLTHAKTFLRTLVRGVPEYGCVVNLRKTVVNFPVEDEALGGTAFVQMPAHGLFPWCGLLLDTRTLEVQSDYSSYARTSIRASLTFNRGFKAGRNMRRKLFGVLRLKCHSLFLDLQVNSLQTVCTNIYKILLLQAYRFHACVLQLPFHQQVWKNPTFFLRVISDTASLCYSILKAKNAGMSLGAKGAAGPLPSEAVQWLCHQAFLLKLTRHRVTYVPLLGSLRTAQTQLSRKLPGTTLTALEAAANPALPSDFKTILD
# Procedure, shortened: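 Telomerase activity measured by modified TRAP-LIG assay across ligand concentrations of 0.01 to 2 µM (11 levels). Positive and negative controls included. Inhibition was judged from the intensity and number of telomeric ladder bands.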
# Quadruplex DNA [19] = experiment: Stabilization of c-Myc G-quadruplex DNA in human HeLa cells assessed as decrease in c-Myc mRNA level at 5 uM after 24 hrs by RT-PCR method relative to control; type: cell-based; set-up: scale not given: the % may be the effect or the level left
# Procedure, shortened: (§5)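 HeLa cells exposed to increasing ligand concentrations (5 and 10 µM named) for 24 h, with DMSO-treated cells as control. Total RNA was extracted with TRI reagent and DNase I-treated. c-MYC and VEGF transcripts were quantified by qRT-PCR, normalized to GAPDH, and expressed as relative fold change.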
# Quadruplex DNA [20] = experiment: Stabilization of c-Myc G-quadruplex DNA in human HeLa cells assessed as decrease in c-Myc mRNA level after 24 hrs by RT-PCR method; type: cell-based; procedure, shortened: as §5
# Quadruplex DNA [21] = experiment: Stabilization of VEGF G-quadruplex DNA in human HeLa cells assessed as decrease in VEGF mRNA level at 5 uM after 24 hrs by RT-PCR method relative to control; type: cell-based; set-up: scale not given: the % may be the effect or the level left; procedure, shortened: as §5
# HeLa [22] = experiment: Effect on GADPH mRNA level in human HeLa cells assessed as decrease in VEGF mRNA level at 2.5 to 10 uM after 24 hrs by RT-PCR method; type: cell-based
# HeLa [23] = experiment: Cytotoxicity against human HeLa cells assessed as reduction in cell viability after 72 hrs by MTT assay; type: functional, cell-based
# Procedure, shortened: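 HeLa and MCF7 cells in log phase were seeded for 24 h, then exposed to a range of ligand concentrations for 72 h. MTT (5 mg/ml stock) was added for 4 h, formazan dissolved in DMSO, and absorbance read at 570 nm. Three independent experiments in triplicate, mean ± SD.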
compound,measurement,setting,value
CN(C)CCCCn1c2ccc(-c3nc4ccc(N5CCN(CCO)CC5)cc4[nH]3)cc2c2cc(-c3nc4ccc(N5CCN(CCO)CC5)cc4[nH]3)ccc21,Activity,Quadruplex DNA [1],Active
same,Activity,Quadruplex DNA [2],Active
same,Activity,Quadruplex DNA [3],Active
same,Activity,Quadruplex DNA [4],Active
same,Activity,Quadruplex DNA [5],Active
same,Activity,Quadruplex DNA [6],Active
same,Activity,Quadruplex DNA [7],Active
same,Activity,Quadruplex DNA [8],Active
same,Activity,Quadruplex DNA [9],Active
same,DC50,Quadruplex DNA [10],1130 nM
same,DC50,Quadruplex DNA [11],860 nM
same,DC50,Quadruplex DNA [12],650 nM
same,DC50,Quadruplex DNA [13],780 nM
same,ΔTm,Quadruplex DNA [14],7.35 °C
same,ΔTm,Quadruplex DNA [15],9.54 °C
same,ΔTm,Quadruplex DNA [16],24.7 °C
same,Activity,Quadruplex DNA [17],Dose-dependent effect
same,IC50,[18],300 nM
same,inhibition,[18],Dose-dependent effect
same,Activity,Quadruplex DNA [19],49%
same,Activity,Quadruplex DNA [20],Dose-dependent effect
same,Activity,Quadruplex DNA [21],44%
same,Activity,HeLa [22],Non-Toxic
same,Activity,HeLa [23],Dose-dependent effect
same,IC50,HeLa [23],8290 nM

# Source: ChEMBL document CHEMBL4196021, “Targeting G-quadruplex DNA structures in the telomere and oncogene promoter regions by benzimidazole‒carbazole ligands” (Eur J Med Chem, 2018)
